{"source": "ChEMBL document CHEMBL1146956", "about": "“Factor VIIa inhibitors: a prodrug strategy to improve oral bioavailability” (Bioorg Med Chem Lett, 2006)", "key": {"[1]": {"species": "Homo sapiens", "test": "Stability in human plasma at 10 uM after 2 hrs"}, "[2]": {"test": "Oral bioavailability in Sprague-Dawley rats", "type": "ADME, organism-based", "conditions": "rat, in vivo", "summary_of_the_method": "(§1)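 Plasma was acetonitrile-precipitated and analysed by LC/MS/MS for prodrug and parent, then AUC was computed. From dose-normalized AUCs, Abs = AUC_PO,PV/AUC_IV,JV and F = AUC_PO,JV/AUC_IV,JV.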"}, "[3]": {"test": "Solubility in phosphate buffer at pH 7.4", "type": "physicochemical", "summary_of_the_method": "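Kinetic solubility was measured in phosphate buffer pH 7.4 with 5% DMSO, prepared from a 10 mM DMSO stock. Samples were vortexed, then centrifuged at 4300 RPM for 10 min to remove insoluble material. The supernatant was quantified by HPLC/UV against a calibration standard.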"}, "[4]": {"test": "Stability in human liver microsome at 2 uM after 1 hr", "type": "ADME", "conditions": "liver microsomes, read-out: Stability", "summary_of_the_method": "(§2)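 Compound was incubated at 37 °C for 1 h with cryopreserved pooled male human or rat liver microsomes. Loss of prodrug was tracked by LC/MS/MS. Percent remaining at 1 h was taken as the end-point peak area over the time-0 peak area.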"}, "[5]": {"test": "Stability in rat liver microsome at 2 uM after 1 hr", "type": "ADME", "conditions": "liver microsomes, read-out: Stability", "summary_of_the_method": "as §2"}, "[6]": {"test": "Stability in rat plasma at 10 uM after 2 hrs", "type": "ADME, cell-free", "conditions": "read-out: Stability", "summary_of_the_method": "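Frozen pooled human or rat plasma (sodium heparin) was incubated with compound at 37 °C for 2 h. Prodrug disappearance was followed by LC/MS/MS. Percent remaining is the prodrug peak area at 2 h divided by the area at time 0.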"}, "[7]": {"test": "Oral absorption in Sprague-Dawley rats", "type": "ADME, organism-based", "conditions": "rat, in vivo", "summary_of_the_method": "as §1"}}}
{"smiles": "N=C(N)c1ccc2[nH]c(-c3cccc(-c4cc(F)ccc4O)c3O)cc2c1", "values": [{"measurement": "remaining at 2 h, 10 µM", "setting": "[1]", "result": 100, "unit": "%"}, {"measurement": "bioavailability", "setting": "[2]", "result": "< 1", "unit": "%"}, {"measurement": "solubility", "setting": "[3]", "result": 83, "unit": "µM"}, {"measurement": "remaining at 1 h, 2 µM", "setting": "[4]", "result": 61, "unit": "%"}, {"measurement": "remaining at 1 h, 2 µM", "setting": "[5]", "result": 100, "unit": "%"}, {"measurement": "remaining at 2 h, 10 µM", "setting": "[6]", "result": 100, "unit": "%"}]}
{"smiles": "C=CCO/N=C(/N)c1ccc2[nH]c(-c3cccc(-c4ccccc4O)c3O)cc2c1", "values": [{"measurement": "remaining at 2 h, 10 µM", "setting": "[1]", "result": 100, "unit": "%"}, {"measurement": "bioavailability", "setting": "[2]", "result": 100, "unit": "%"}, {"measurement": "solubility", "setting": "[3]", "result": 24, "unit": "µM"}, {"measurement": "Fa", "setting": "[7]", "result": 100, "unit": "%"}, {"measurement": "remaining at 1 h, 2 µM", "setting": "[4]", "result": 55, "unit": "%"}, {"measurement": "remaining at 1 h, 2 µM", "setting": "[5]", "result": 42, "unit": "%"}, {"measurement": "remaining at 2 h, 10 µM", "setting": "[6]", "result": 94, "unit": "%"}]}
{"smiles": "CC(=O)OC(C)OC(=O)NC(=N)c1ccc2[nH]c(-c3cccc(-c4ccccc4O)c3O)cc2c1", "note": "(stereo not drawn)", "values": [{"measurement": "remaining at 2 h, 10 µM", "setting": "[1]", "result": 96, "unit": "%"}, {"measurement": "solubility", "setting": "[3]", "result": "< 10", "unit": "µM"}, {"measurement": "remaining at 1 h, 2 µM", "setting": "[4]", "result": 9, "unit": "%"}, {"measurement": "remaining at 1 h, 2 µM", "setting": "[5]", "result": 12, "unit": "%"}, {"measurement": "remaining at 2 h, 10 µM", "setting": "[6]", "result": 37, "unit": "%"}]}
{"smiles": "CCONC(=N)c1ccc2[nH]c(-c3cccc(-c4ccccc4O)c3O)cc2c1", "values": [{"measurement": "remaining at 2 h, 10 µM", "setting": "[1]", "result": 100, "unit": "%"}, {"measurement": "bioavailability", "setting": "[2]", "result": 67, "unit": "%"}, {"measurement": "solubility", "setting": "[3]", "result": 43, "unit": "µM"}, {"measurement": "Fa", "setting": "[7]", "result": 53, "unit": "%"}, {"measurement": "remaining at 1 h, 2 µM", "setting": "[4]", "result": 50, "unit": "%"}, {"measurement": "remaining at 1 h, 2 µM", "setting": "[5]", "result": 70, "unit": "%"}, {"measurement": "remaining at 2 h, 10 µM", "setting": "[6]", "result": 100, "unit": "%"}]}
{"smiles": "Oc1ccccc1-c1cccc(-c2nc3ccccc3[nH]2)c1O", "values": [{"measurement": "bioavailability", "setting": "[2]", "result": 16, "unit": "%"}, {"measurement": "Fa", "setting": "[7]", "result": 100, "unit": "%"}]}
{"smiles": "N/C(=N/C(=O)OCC(Cl)(Cl)Cl)c1ccc2[nH]c(-c3cccc(-c4ccccc4O)c3O)cc2c1", "values": [{"measurement": "remaining at 2 h, 10 µM", "setting": "[1]", "result": 100, "unit": "%"}, {"measurement": "bioavailability", "setting": "[2]", "result": 14, "unit": "%"}, {"measurement": "solubility", "setting": "[3]", "result": "< 10", "unit": "µM"}, {"measurement": "Fa", "setting": "[7]", "result": 21, "unit": "%"}, {"measurement": "remaining at 1 h, 2 µM", "setting": "[4]", "result": 87, "unit": "%"}, {"measurement": "remaining at 1 h, 2 µM", "setting": "[5]", "result": 9, "unit": "%"}, {"measurement": "remaining at 2 h, 10 µM", "setting": "[6]", "result": 89, "unit": "%"}]}
{"smiles": "N/C(=N/O)c1ccc2[nH]c(-c3cccc(-c4ccccc4O)c3O)cc2c1", "values": [{"measurement": "remaining at 2 h, 10 µM", "setting": "[1]", "result": 97, "unit": "%"}, {"measurement": "bioavailability", "setting": "[2]", "result": 15, "unit": "%"}, {"measurement": "solubility", "setting": "[3]", "result": 380, "unit": "µM"}, {"measurement": "Fa", "setting": "[7]", "result": 39, "unit": "%"}, {"measurement": "remaining at 1 h, 2 µM", "setting": "[4]", "result": 41, "unit": "%"}, {"measurement": "remaining at 1 h, 2 µM", "setting": "[5]", "result": 9, "unit": "%"}, {"measurement": "remaining at 2 h, 10 µM", "setting": "[6]", "result": 94, "unit": "%"}]}
{"smiles": "CC(C)(C)ONC(=N)c1ccc2[nH]c(-c3cccc(-c4ccccc4O)c3O)cc2c1", "values": [{"measurement": "remaining at 2 h, 10 µM", "setting": "[1]", "result": 100, "unit": "%"}, {"measurement": "bioavailability", "setting": "[2]", "result": 38, "unit": "%"}, {"measurement": "solubility", "setting": "[3]", "result": "< 10", "unit": "µM"}, {"measurement": "Fa", "setting": "[7]", "result": 60, "unit": "%"}, {"measurement": "remaining at 1 h, 2 µM", "setting": "[4]", "result": 100, "unit": "%"}, {"measurement": "remaining at 1 h, 2 µM", "setting": "[5]", "result": 78, "unit": "%"}, {"measurement": "remaining at 2 h, 10 µM", "setting": "[6]", "result": 99, "unit": "%"}]}
{"smiles": "CC(C)ONC(=N)c1ccc2[nH]c(-c3cccc(-c4ccccc4O)c3O)cc2c1", "values": [{"measurement": "remaining at 2 h, 10 µM", "setting": "[1]", "result": 100, "unit": "%"}, {"measurement": "bioavailability", "setting": "[2]", "result": 10, "unit": "%"}, {"measurement": "solubility", "setting": "[3]", "result": 25, "unit": "µM"}, {"measurement": "Fa", "setting": "[7]", "result": 54, "unit": "%"}, {"measurement": "remaining at 1 h, 2 µM", "setting": "[4]", "result": 63, "unit": "%"}, {"measurement": "remaining at 1 h, 2 µM", "setting": "[5]", "result": 69, "unit": "%"}, {"measurement": "remaining at 2 h, 10 µM", "setting": "[6]", "result": 100, "unit": "%"}]}
{"smiles": "CCOC(=O)NC(=N)c1ccc2[nH]c(-c3cccc(-c4ccccc4O)c3O)cc2c1", "values": [{"measurement": "remaining at 2 h, 10 µM", "setting": "[1]", "result": 100, "unit": "%"}, {"measurement": "solubility", "setting": "[3]", "result": "< 10", "unit": "µM"}, {"measurement": "remaining at 1 h, 2 µM", "setting": "[4]", "result": 37, "unit": "%"}, {"measurement": "remaining at 1 h, 2 µM", "setting": "[5]", "result": 53, "unit": "%"}, {"measurement": "remaining at 2 h, 10 µM", "setting": "[6]", "result": 95, "unit": "%"}]}
{"smiles": "CC(C)OC(=O)NC(=N)c1ccc2[nH]c(-c3cccc(-c4ccccc4O)c3O)cc2c1", "values": [{"measurement": "remaining at 2 h, 10 µM", "setting": "[1]", "result": 100, "unit": "%"}, {"measurement": "bioavailability", "setting": "[2]", "result": 23, "unit": "%"}, {"measurement": "solubility", "setting": "[3]", "result": "< 10", "unit": "µM"}, {"measurement": "Fa", "setting": "[7]", "result": 53, "unit": "%"}, {"measurement": "remaining at 1 h, 2 µM", "setting": "[5]", "result": 49, "unit": "%"}, {"measurement": "remaining at 2 h, 10 µM", "setting": "[6]", "result": 100, "unit": "%"}]}
{"smiles": "N=C(N)c1ccc2nc(-c3cccc(-c4cc(F)ccc4O)c3O)[nH]c2c1", "values": [{"measurement": "bioavailability", "setting": "[2]", "result": "< 1", "unit": "%"}, {"measurement": "Fa", "setting": "[7]", "result": "< 1", "unit": "%"}]}
